Assay results reported in ChEMBL document CHEMBL1152807 (J Med Chem, 2009).
Active and inactive are the calls of the source. No cut-off for these calls is given here.

Legend:
PBMC = test: Inhibition of TNFalpha production in LPS-stimulated human PBMC preincubated before LPS challenge measured after 4 hrs by enzyme immunoassay; assay type: functional, cell-based
Blood = test: Inhibition of TNFalpha production in LPS-stimulated human whole blood preincubated before LPS challenge measured after 4 hrs by enzyme immunoassay; assay type: functional, tissue-based
Rattus norvegicus [1] = test: Antiinflammatory activity in po dosed BN rat late airway inflammatory model assessed as inhibition of ovalbumin-induced cell infiltration in bronchoalveolar lavage fluid measured 48 hrs after ovalbumin challenge; assay type: functional; details: Lung
Phosphodiesterase 4 = Phosphodiesterase 4 (Homo sapiens, UniProt P27815+Q08499+Q07343+Q08493); test: Inhibition of human PDE4; assay type: protein assay
Procedure, shortened: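 PDE4 enzyme was isolated from U937 cells, following a previously reported method.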

[2] = Ratio of IC50 for TNFalpha production in LPS-stimulated human whole blood to IC50 for TNFalpha production in LPS-stimulated human PBMC; assay type: functional
[3] = Metabolic stability in human microsomes assessed as half life; assay type: ADME, Microsome
Cytochrome P450 1A2 = target: T1, Cytochrome P450 1A2 (Homo sapiens, UniProt P05177); test: Inhibition of CYP1A2; assay type: ADME
T1 sequence (P05177 whole entry): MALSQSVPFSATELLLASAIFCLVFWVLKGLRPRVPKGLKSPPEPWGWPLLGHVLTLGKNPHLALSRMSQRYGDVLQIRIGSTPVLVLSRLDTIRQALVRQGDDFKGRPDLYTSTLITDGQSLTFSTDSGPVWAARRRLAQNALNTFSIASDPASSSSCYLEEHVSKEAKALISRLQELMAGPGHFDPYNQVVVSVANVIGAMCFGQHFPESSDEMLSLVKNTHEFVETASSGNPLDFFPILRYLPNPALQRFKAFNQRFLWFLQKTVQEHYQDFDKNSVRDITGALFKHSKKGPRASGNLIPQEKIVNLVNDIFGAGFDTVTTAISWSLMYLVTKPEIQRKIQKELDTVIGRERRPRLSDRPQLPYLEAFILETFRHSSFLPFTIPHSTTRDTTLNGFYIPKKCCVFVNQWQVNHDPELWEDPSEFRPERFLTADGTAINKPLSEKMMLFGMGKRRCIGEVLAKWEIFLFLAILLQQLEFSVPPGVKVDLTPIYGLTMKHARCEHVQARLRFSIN

Cytochrome P450 2C9 = Cytochrome P450 2C9 (Homo sapiens, UniProt P11712); test: Inhibition of CYP2C9; assay type: ADME
Sequence of Cytochrome P450 2C9 (P11712 whole entry): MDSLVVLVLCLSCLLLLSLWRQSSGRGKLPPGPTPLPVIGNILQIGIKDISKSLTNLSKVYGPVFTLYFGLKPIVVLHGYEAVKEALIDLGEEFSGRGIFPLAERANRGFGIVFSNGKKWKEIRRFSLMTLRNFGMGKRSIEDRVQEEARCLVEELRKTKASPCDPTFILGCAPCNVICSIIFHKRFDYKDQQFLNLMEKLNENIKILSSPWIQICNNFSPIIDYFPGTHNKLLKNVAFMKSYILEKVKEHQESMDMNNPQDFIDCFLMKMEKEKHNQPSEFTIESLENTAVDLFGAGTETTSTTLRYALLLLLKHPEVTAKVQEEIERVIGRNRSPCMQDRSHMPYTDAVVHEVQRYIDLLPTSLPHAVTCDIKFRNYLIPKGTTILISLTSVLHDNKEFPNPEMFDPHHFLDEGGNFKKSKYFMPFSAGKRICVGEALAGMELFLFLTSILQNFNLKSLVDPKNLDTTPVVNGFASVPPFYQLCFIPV

Cytochrome P450 2C19 = Cytochrome P450 2C19 (Homo sapiens, UniProt P33261); test: Inhibition of CYP2C19; assay type: ADME
Sequence of Cytochrome P450 2C19 (P33261 whole entry): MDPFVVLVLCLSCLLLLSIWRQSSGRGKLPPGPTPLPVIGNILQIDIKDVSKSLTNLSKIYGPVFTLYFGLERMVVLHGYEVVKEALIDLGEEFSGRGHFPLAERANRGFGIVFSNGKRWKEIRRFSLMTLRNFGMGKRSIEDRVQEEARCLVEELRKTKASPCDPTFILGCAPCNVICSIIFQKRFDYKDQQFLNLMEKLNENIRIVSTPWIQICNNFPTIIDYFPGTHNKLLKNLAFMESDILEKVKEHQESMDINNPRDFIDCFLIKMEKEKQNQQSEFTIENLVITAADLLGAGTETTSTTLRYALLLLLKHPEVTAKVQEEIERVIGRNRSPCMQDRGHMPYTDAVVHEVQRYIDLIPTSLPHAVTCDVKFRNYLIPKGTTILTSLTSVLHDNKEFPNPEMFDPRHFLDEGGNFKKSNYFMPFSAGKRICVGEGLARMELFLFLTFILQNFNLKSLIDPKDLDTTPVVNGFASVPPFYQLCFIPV

Cytochrome P450 2D6 = Cytochrome P450 2D6 (Homo sapiens, UniProt P10635); test: Inhibition of CYP2D6; assay type: ADME
Sequence of Cytochrome P450 2D6 (P10635 whole entry): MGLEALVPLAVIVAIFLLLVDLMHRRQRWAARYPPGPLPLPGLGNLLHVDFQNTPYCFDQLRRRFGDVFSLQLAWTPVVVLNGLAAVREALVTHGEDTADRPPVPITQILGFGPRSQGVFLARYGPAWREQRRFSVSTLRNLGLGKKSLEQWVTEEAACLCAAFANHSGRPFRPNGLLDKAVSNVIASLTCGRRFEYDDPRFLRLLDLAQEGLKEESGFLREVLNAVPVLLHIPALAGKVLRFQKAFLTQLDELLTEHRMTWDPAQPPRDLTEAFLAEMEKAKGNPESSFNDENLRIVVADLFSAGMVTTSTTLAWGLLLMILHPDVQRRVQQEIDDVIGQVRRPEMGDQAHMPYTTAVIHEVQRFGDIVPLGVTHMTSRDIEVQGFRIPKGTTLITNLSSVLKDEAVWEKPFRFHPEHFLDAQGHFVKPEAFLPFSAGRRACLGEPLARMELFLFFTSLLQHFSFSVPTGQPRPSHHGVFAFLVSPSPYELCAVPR

Cytochrome P450 3A4 = Cytochrome P450 3A4 (Homo sapiens, UniProt P08684); test: Inhibition of CYP3A4; assay type: ADME
Sequence of Cytochrome P450 3A4 (P08684 whole entry): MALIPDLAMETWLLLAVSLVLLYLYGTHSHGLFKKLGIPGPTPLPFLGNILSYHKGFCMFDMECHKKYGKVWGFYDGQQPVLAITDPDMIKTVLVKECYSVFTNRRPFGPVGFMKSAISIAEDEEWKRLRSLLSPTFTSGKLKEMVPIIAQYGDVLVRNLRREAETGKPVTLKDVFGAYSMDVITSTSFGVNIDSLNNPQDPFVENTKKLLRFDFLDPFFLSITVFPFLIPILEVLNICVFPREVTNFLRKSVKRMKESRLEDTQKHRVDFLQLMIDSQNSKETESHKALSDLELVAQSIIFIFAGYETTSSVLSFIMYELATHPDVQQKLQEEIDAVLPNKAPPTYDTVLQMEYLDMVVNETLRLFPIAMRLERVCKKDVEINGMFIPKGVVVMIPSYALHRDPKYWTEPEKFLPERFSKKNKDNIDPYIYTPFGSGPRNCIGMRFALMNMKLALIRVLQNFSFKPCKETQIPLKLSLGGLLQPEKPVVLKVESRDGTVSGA

[4] = Protein binding in human plasma; assay type: ADME, cell-free; details: read-out: PPB (converted)
[5] = Cmax in rat at 5 mg/kg, iv; assay type: ADME, organism-based; parameters: dose 5 mg/kg, route intravenous; details: in vivo
Procedure, shortened: (§1)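 Pharmacokinetics were determined in female rats after oral and intravenous administration.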

[6] = AUC in rat at 5 mg/kg, iv; assay type: ADME, organism-based; parameters: dose 5 mg/kg, route intravenous; details: plasma; procedure, shortened: as §1
[7] = Half life in rat at 5 mg/kg, iv; assay type: ADME, organism-based; parameters: dose 5 mg/kg, route intravenous; details: in vivo; procedure, shortened: as §1
[8] = Clearance in rat at 5 mg/kg, iv; assay type: ADME, organism-based; parameters: dose 5 mg/kg, route intravenous; details: in vivo; procedure, shortened: as §1
[9] = Volume of distribution at steady state in rat at 5 mg/kg, iv; assay type: ADME, organism-based; parameters: dose 5 mg/kg, route intravenous; details: in vivo, read-out: Vdss; procedure, shortened: as §1
[10] = Cmax in rat at 10 mg/kg, po; assay type: ADME, organism-based; parameters: dose 10 mg/kg, route oral; details: in vivo; procedure, shortened: as §1
[11] = AUC in rat at 10 mg/kg, po; assay type: ADME, organism-based; parameters: dose 10 mg/kg, route oral; details: plasma; procedure, shortened: as §1
[12] = Half life in rat at 10 mg/kg, po; assay type: ADME, organism-based; parameters: dose 10 mg/kg, route oral; details: in vivo; procedure, shortened: as §1
[13] = Oral bioavailability in rat at 10 mg/kg; assay type: ADME, organism-based; details: in vivo; procedure, shortened: as §1
Rattus norvegicus [14] = test: Antiinflammatory activity in rat assessed as inhibition of LPS-induced TNFalpha production at 0.01 mg/kg, po; assay type: functional, organism-based; parameters: dose 0.01 mg/kg
Rattus norvegicus [15] = test: Antiinflammatory activity in po dosed rat assessed as inhibition of LPS-induced TNFalpha production; assay type: functional
Procedure, shortened: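 Rat in vivo model: rats were dosed orally and TNF-α production was induced with LPS. Inhibition of TNF-α production was measured and an ED50 was determined.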

Rattus norvegicus [16] = test: Antiinflammatory activity in po dosed rat assessed as inhibition of LPS-induced neutrophilia in bronchoalveolar lavage fluid; assay type: functional; details: Lung
Procedure, shortened: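 Rat in vivo model: rats were dosed orally and neutrophilia was induced with LPS. Neutrophils were counted in bronchoalveolar lavage fluid and an ED50 for inhibition was determined.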

SMILES | IC50 (PBMC) | IC50 (Blood) | IC50 (Phosphodiesterase 4) | other results
CCOc1cc(C(CS(C)(=O)=O)N2C(=O)c3cccc(NC(C)=O)c3C2=O)ccc1OC (racemic) | 190 nM | 440 nM |  | 
CCOc1cc([C@H](CS(C)(=O)=O)N2C(=O)c3cccc(NC(C)=O)c3C2=O)ccc1OC | 370 nM |  |  | 
O=C(Nc1c(Cl)cncc1Cl)c1ccc(OC(F)F)c(OCC2CC2)c1 [ROFLUMILAST] | 0.02 nM |  |  | ED50 (Rattus norvegicus [1]): 0.9 mg/kg
CCOc1cc(C(CS(C)(=O)=O)N2C(=O)c3cccc(OC)c3C2=O)ccc1OC (racemic) | 340 nM |  | 690 nM | 
CCOc1cc(C(CC#N)N2C(=O)c3cccc(NC(C)=O)c3C2=O)ccc1OC (racemic) | 440 nM | 1600 nM | 130 nM | 
CCOc1cc(C(CS(C)(=O)=O)N2C(=O)c3cccc(N)c3C2=O)ccc1OC (racemic) | 370 nM | 2200 nM | 120 nM | Ratio IC50 [2]: 6
CCOc1cc(C(CS(C)(=O)=O)N2C(=O)c3cccc(C)c3C2=O)ccc1OC (racemic) | 270 nM | 2400 nM | 68 nM | Ratio IC50 [2]: 9
CCOc1cc(C(CS(C)(=O)=O)N2C(=O)c3cccc(N(C)C)c3C2=O)ccc1OC (racemic) | 220 nM | 1400 nM | 120 nM | Ratio IC50 [2]: 6
COC(=O)CC(c1ccc(OC)c(OC2CCCC2)c1)N1C(=O)c2ccccc2C1=O (stereo unspecified) | 1700 nM |  | 1600 nM | 
CCOc1cc(C(CC(N)=O)N2C(=O)c3ccccc3C2=O)ccc1OC (stereo unspecified) |  | 10500 nM | 1900 nM | 
CCOc1cc(C(CS(C)(=O)=O)N2C(=O)c3cccc(O)c3C2=O)ccc1OC (racemic) | 1470 nM |  | 820 nM | 
CCOc1cc(C(CC#N)N2C(=O)c3ccccc3C2=O)ccc1OC (stereo unspecified) | 240 nM | 490 nM | 40 nM | 
CCOc1cc([C@@H](CS(C)(=O)=O)N2C(=O)c3cccc(NC(C)=O)c3C2=O)ccc1OC | 77 nM | 110 nM |  | half-life [3]: > 1 h; IC50 (Cytochrome P450 1A2): > 10000 nM; IC50 (Cytochrome P450 2C9): > 10000 nM; IC50 (Cytochrome P450 2C19): > 10000 nM; IC50 (Cytochrome P450 2D6): > 10000 nM; IC50 (Cytochrome P450 3A4): > 10000 nM; fraction unbound [4]: 0.1; Cmax [5]: 6600 ng/mL; AUC [6]: 11000 ng·h/mL; half-life [7]: 3 h; clearance [8]: 8.33 mL/min/kg; Vd [9]: 2 L/kg; Cmax [10]: 1100 ng/mL; AUC [11]: 14000 ng·h/mL; half-life [12]: 5 h; bioavailability [13]: 64%; Activity (Rattus norvegicus [14]): Active; ED50 (Rattus norvegicus [15]): 0.03 mg/kg; ED50 (Rattus norvegicus [16]): 0.3 mg/kg
CCOc1cc([C@@H](CC(N)=O)N2C(=O)c3cccc(NC(C)=O)c3C2=O)ccc1OC | 3000 nM |  | 710 nM | 
CCOc1cc(C(CC(=O)O)N2C(=O)c3ccccc3C2=O)ccc1OC (stereo unspecified) | 35000 nM |  | 1300 nM | 
COc1ccc(C(CC#N)N2C(=O)c3ccccc3C2=O)cc1OC1CCCC1 (stereo unspecified) |  |  | 340 nM | 
COc1ccc(C(CS(C)(=O)=O)N2C(=O)c3ccccc3C2=O)cc1OC1CCCC1 (stereo unspecified) | 1500 nM |  | 260 nM | 
CCOc1cc(C(CC(=O)OC)N2C(=O)c3ccccc3C2=O)ccc1OC (stereo unspecified) |  | 4000 nM | 220 nM | 
CCOc1cc(C(CS(C)(=O)=O)N2C(=O)c3ccccc3C2=O)ccc1OC (stereo unspecified) | 1300 nM | 2500 nM | 220 nM | 
COc1ccc(C(CC(=O)O)N2C(=O)c3ccccc3C2=O)cc1OC1CCCC1 (stereo unspecified) | 36000 nM |  | 340 nM | 
